Reference: ChEMBL document CHEMBL1124369, “Pyrido[3,4-e]-1,2,4-triazines and related heterocycles as potential antifungal agents” (1989)
≈ marks a conversion by molar mass, not a printed value.

Tests used:
Diutina rugosa = assay: Antifungal activity against Candida rugosa; assay type: functional
Procedure, shortened: (§1)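 Agar dilution MIC. Twofold serial drug dilutions in yeast nitrogen base medium with 1% dextrose, 0.15% asparagine and 1.5% agar. Agar surfaces inoculated using a Steers multiple inocula replicator, then incubated at 35 °C for 24-48 h. MIC was recorded as the lowest concentration inhibiting visible growth. Amphotericin B, miconazole and nystatin served as controls.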

Candida albicans [1] = assay: Antifungal activity against Candida albicans; assay type: functional; procedure, shortened: as §1
Candida albicans [2] = assay: Antifungal activity against Candida stellatoidea; assay type: functional; procedure, shortened: as §1
Candida parapsilosis = assay: Antifungal activity against Candida parapsilosis; assay type: functional; procedure, shortened: as §1
Aspergillus niger [3] = assay: Antifungal activity against Aspergillus niger; Range is 16-32; assay type: functional; procedure, shortened: as §1
Kluyveromyces marxianus [4] = assay: Antifungal activity against Candida pseudotropicalis; assay type: functional; procedure, shortened: as §1
Trichophyton rubrum [5] = assay: Antifungal activity against Trichophyton rubrum; Range is 1-2; assay type: functional; procedure, shortened: as §1
Mucor fragilis = assay: Antifungal activity against Mucor fragilis; assay type: functional; procedure, shortened: as §1
Trichophyton benhamiae [6] = assay: Antifungal activity against Trichophyton mentagrophytes; assay type: functional, trychophyton mentagrophytes; procedure, shortened: as §1
Candida tropicalis [7] = assay: Antifungal activity against Candida tropicalis; Range is 8-16; assay type: functional; procedure, shortened: as §1
Aspergillus niger [8] = assay: Antifungal activity against Aspergillus niger; Range is 64-128; assay type: functional; procedure, shortened: as §1
Trichophyton rubrum [9] = assay: Antifungal activity against Trichophyton rubrum; Range is 4-8; assay type: functional; procedure, shortened: as §1
Candida albicans [10] = assay: Antifungal activity against Candida albicans; Range is 64-128; assay type: functional; procedure, shortened: as §1
Candida tropicalis [11] = assay: Antifungal activity against Candida tropicalis; assay type: functional; procedure, shortened: as §1
Trichophyton benhamiae [12] = assay: Antifungal activity against Trichophyton mentagrophytes; Range is 16-32; assay type: functional; conditions: trychophyton mentagrophytes
Trichophyton rubrum [13] = assay: Antifungal activity against Trichophyton rubrum; assay type: functional; procedure, shortened: as §1
Aspergillus niger [14] = assay: Antifungal activity against Aspergillus niger; assay type: functional; procedure, shortened: as §1
Candida albicans [15] = assay: Antifungal activity against Candida albicans; Range is 8-16; assay type: functional; procedure, shortened: as §1
Aspergillus niger [16] = assay: Antifungal activity against Aspergillus niger; Range is 8-16; assay type: functional; procedure, shortened: as §1
Candida tropicalis [17] = assay: Antifungal activity against Candida tropicalis; Range is 4-8; assay type: functional; procedure, shortened: as §1
Kluyveromyces marxianus [18] = assay: Antifungal activity against Candida pseudotropicalis; Range is 2-4; assay type: functional; procedure, shortened: as §1
Trichophyton rubrum [19] = assay: Antifungal activity against Trichophyton rubrum; Range is 2-4; assay type: functional; procedure, shortened: as §1
Trichophyton benhamiae [20] = assay: Antifungal activity against Trichophyton mentagrophytes; Range is 32-64; assay type: functional, trychophyton mentagrophytes; procedure, shortened: as §1
Trichophyton rubrum [21] = assay: Antifungal activity against Trichophyton rubrum; Range is 32-64; assay type: functional; procedure, shortened: as §1
Trichophyton rubrum [22] = assay: Antifungal activity against Trichophyton rubrum; Range is 8-32; assay type: functional
Aspergillus niger [23] = assay: Antifungal activity against Aspergillus niger; Range is 32-64; assay type: functional; procedure, shortened: as §1
Kluyveromyces marxianus [24] = assay: Antifungal activity against Candida pseudotropicalis; Range is 8-16; assay type: functional; procedure, shortened: as §1
Candida tropicalis [25] = assay: Antifungal activity against Candida tropicalis; Range is 8-32; assay type: functional; procedure, shortened: as §1
Candida tropicalis [26] = assay: Antifungal activity against Candida tropicalis; Range is 4-16; assay type: functional; procedure, shortened: as §1
Aspergillus niger [27] = assay: Antifungal activity against Aspergillus niger; Range is 32-128; assay type: functional; procedure, shortened: as §1
Candida albicans [28] = assay: Antifungal activity against Candida albicans; Range is 16-32; assay type: functional; procedure, shortened: as §1

Molecule	MIC (Diutina rugosa)	MIC (Candida albicans [1])	MIC (Candida albicans [2])	MIC (Candida parapsilosis; Lodderomyces parapsilosis)	MIC (Kluyveromyces marxianus [4])	MIC (Mucor fragilis)	MIC (Trichophyton benhamiae [6])	MIC (Candida tropicalis [11])	MIC (Trichophyton rubrum [13])	MIC (Aspergillus niger [14])	also measured
Fc1cccc(-c2nnc3ccncc3n2)c1	16 µg/mL (≈ 70.7 µM)	16 µg/mL (≈ 70.7 µM)	32 µg/mL (≈ 141 µM)	16 µg/mL (≈ 70.7 µM)	8 µg/mL (≈ 35.4 µM)	16 µg/mL (≈ 70.7 µM)	4 µg/mL (≈ 17.7 µM)	–	–	–	MIC (Aspergillus niger [3]): 16 µg/mL (≈ 70.7 µM); MIC (Trichophyton rubrum [5]): 1 µg/mL (≈ 4.42 µM); MIC (Candida tropicalis [7]): 8 µg/mL (≈ 35.4 µM)
C(=C\N1CCCCC1)/c1nnc2ccncc2n1	–	–	–	128 µg/mL (≈ 530 µM)	128 µg/mL (≈ 530 µM)	–	16 µg/mL (≈ 66.3 µM)	128 µg/mL (≈ 530 µM)	–	–	MIC (Aspergillus niger [8]): 64 µg/mL (≈ 265 µM); MIC (Trichophyton rubrum [9]): 4 µg/mL (≈ 16.6 µM); MIC (Candida albicans [10]): 64 µg/mL (≈ 265 µM)
NYSTATIN	> 128 µg/mL	16 µg/mL	> 128 µg/mL	–	8 µg/mL	16 µg/mL	–	16 µg/mL	32 µg/mL	16 µg/mL	MIC (Trichophyton benhamiae [12]): 16 µg/mL; MIC (Candida parapsilosis): 16 µg/mL
c1ccc2c(c1)ncc1ncnnc12 [STRINOLINE]	–	–	–	16 µg/mL (≈ 87.8 µM)	8 µg/mL (≈ 43.9 µM)	–	4 µg/mL (≈ 22 µM)	16 µg/mL (≈ 87.8 µM)	–	–	MIC (Candida albicans [15]): 8 µg/mL (≈ 43.9 µM); MIC (Trichophyton rubrum [9]): 4 µg/mL (≈ 22 µM); MIC (Aspergillus niger [16]): 8 µg/mL (≈ 43.9 µM)
c1cc(-c2nnc3ccncc3n2)ccn1	32 µg/mL (≈ 153 µM)	8 µg/mL (≈ 38.2 µM)	32 µg/mL (≈ 153 µM)	8 µg/mL (≈ 38.2 µM)	–	32 µg/mL (≈ 153 µM)	4 µg/mL (≈ 19.1 µM)	–	–	–	MIC (Candida tropicalis [17]): 4 µg/mL (≈ 19.1 µM); MIC (Kluyveromyces marxianus [18]): 2 µg/mL (≈ 9.56 µM); MIC (Trichophyton rubrum [19]): 2 µg/mL (≈ 9.56 µM); MIC (Aspergillus niger [16]): 8 µg/mL (≈ 38.2 µM)
c1cc2c(cn1)NC1(CCCCC1)N=N2	–	128 µg/mL (≈ 633 µM)	–	128 µg/mL (≈ 633 µM)	128 µg/mL (≈ 633 µM)	–	–	128 µg/mL (≈ 633 µM)	–	128 µg/mL (≈ 633 µM)	MIC (Trichophyton benhamiae [20]): 32 µg/mL (≈ 158 µM); MIC (Trichophyton rubrum [21]): 32 µg/mL (≈ 158 µM)
COc1cc(-c2nnc3ccncc3n2)cc(OC)c1OC	128 µg/mL (≈ 429 µM)	–	128 µg/mL (≈ 429 µM)	–	64 µg/mL (≈ 215 µM)	128 µg/mL (≈ 429 µM)	–	128 µg/mL (≈ 429 µM)	–	128 µg/mL (≈ 429 µM)	MIC (Candida albicans [10]): 64 µg/mL (≈ 215 µM)
c1ccc2c(c1)ncc1nc(-c3ccncc3)nnc12	–	128 µg/mL (≈ 494 µM)	–	128 µg/mL (≈ 494 µM)	–	–	64 µg/mL (≈ 247 µM)	128 µg/mL (≈ 494 µM)	64 µg/mL (≈ 247 µM)	–	MIC (Kluyveromyces marxianus [18]): 2 µg/mL (≈ 7.71 µM); MIC (Aspergillus niger [8]): 64 µg/mL (≈ 247 µM)
FC(F)(F)c1ccc(-c2nnc3ccncc3n2)cc1	> 128 µg/mL	–	> 128 µg/mL	128 µg/mL (≈ 463 µM)	128 µg/mL (≈ 463 µM)	> 128 µg/mL	64 µg/mL (≈ 232 µM)	128 µg/mL (≈ 463 µM)	–	128 µg/mL (≈ 463 µM)	MIC (Candida albicans [10]): 64 µg/mL (≈ 232 µM); MIC (Trichophyton rubrum [22]): 8 µg/mL (≈ 29 µM)
Cc1nnc2ncccc2n1	–	128 µg/mL (≈ 876 µM)	–	64 µg/mL (≈ 438 µM)	128 µg/mL (≈ 876 µM)	–	128 µg/mL (≈ 876 µM)	128 µg/mL (≈ 876 µM)	128 µg/mL (≈ 876 µM)	–	MIC (Aspergillus niger [23]): 32 µg/mL (≈ 219 µM)
Cc1nnc2ccnc(C)c2n1	–	–	–	128 µg/mL (≈ 799 µM)	–	–	8 µg/mL (≈ 49.9 µM)	–	8 µg/mL (≈ 49.9 µM)	64 µg/mL (≈ 400 µM)	MIC (Candida albicans [15]): 8 µg/mL (≈ 49.9 µM); MIC (Kluyveromyces marxianus [24]): 8 µg/mL (≈ 49.9 µM); MIC (Candida tropicalis [25]): 8 µg/mL (≈ 49.9 µM)
c1cncc(-c2nnc3ccncc3n2)c1	16 µg/mL (≈ 76.5 µM)	–	32 µg/mL (≈ 153 µM)	16 µg/mL (≈ 76.5 µM)	4 µg/mL (≈ 19.1 µM)	> 128 µg/mL	4 µg/mL (≈ 19.1 µM)	–	–	–	MIC (Candida albicans [15]): 8 µg/mL (≈ 38.2 µM); MIC (Aspergillus niger [3]): 16 µg/mL (≈ 76.5 µM); MIC (Candida tropicalis [26]): 4 µg/mL (≈ 19.1 µM); MIC (Trichophyton rubrum [5]): 1 µg/mL (≈ 4.78 µM)
c1ccc(OCc2nnc3ccncc3n2)cc1	8 µg/mL (≈ 33.6 µM)	–	16 µg/mL (≈ 67.2 µM)	–	–	4 µg/mL (≈ 16.8 µM)	–	16 µg/mL (≈ 67.2 µM)	–	–	MIC (Candida albicans [15]): 8 µg/mL (≈ 33.6 µM); MIC (Aspergillus niger [3]): 16 µg/mL (≈ 67.2 µM); MIC (Kluyveromyces marxianus [24]): 8 µg/mL (≈ 33.6 µM)
CN(C)c1ccc(-c2nnc3ccncc3n2)cc1	–	64 µg/mL (≈ 255 µM)	–	64 µg/mL (≈ 255 µM)	32 µg/mL (≈ 127 µM)	–	8 µg/mL (≈ 31.8 µM)	64 µg/mL (≈ 255 µM)	–	–	MIC (Aspergillus niger [27]): 32 µg/mL (≈ 127 µM); MIC (Trichophyton rubrum [19]): 2 µg/mL (≈ 7.96 µM)
Fc1ccc(-c2nnc3ccncc3n2)c(F)c1	–	–	–	16 µg/mL (≈ 65.5 µM)	32 µg/mL (≈ 131 µM)	–	8 µg/mL (≈ 32.8 µM)	16 µg/mL (≈ 65.5 µM)	2 µg/mL (≈ 8.19 µM)	–	MIC (Aspergillus niger [3]): 16 µg/mL (≈ 65.5 µM); MIC (Candida albicans [28]): 16 µg/mL (≈ 65.5 µM)
c1cnc(-c2nnc3ccncc3n2)cn1	64 µg/mL (≈ 304 µM)	64 µg/mL (≈ 304 µM)	64 µg/mL (≈ 304 µM)	–	32 µg/mL (≈ 152 µM)	64 µg/mL (≈ 304 µM)	–	64 µg/mL (≈ 304 µM)	–	–	MIC (Aspergillus niger [23]): 32 µg/mL (≈ 152 µM)
